Paper PMC4278532 (Environmental Toxicology and Chemistry / Setac, 2014)

Experiments:
AhR = conditions: cited from earlier work
[1] = target: T1, human aryl hydrocarbon receptor (AhR) (Homo sapiens, UniProt P35869); assay: Yeast bioassay; format: cell-based; conditions: for concentration at which the bioassay response showed signs of saturation: Figure 3
Summary of the method: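 Engineered S. cerevisiae YCM3 (W303a-derived) carries chromosomal full-length human AhR/ARNT under the galactose promoter and a 5×XRE-LacZ plasmid. Kept in glucose medium, diluted to A600 0.04 in 2% galactose medium, exposed 18 h at 30 °C (1% DMSO vehicle). ONPG assay pH 7.0, ~5 min, 37 °C, Na2CO3 stop. A405 normalized to A600, % of 1 µM β-naphthoflavone. Two-parameter fit; n = 4, ≥3 experiments.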

YCM3 yeast cells = assay: Toxicity to the yeast cells; format: cell-based, Saccharomyces cerevisiae; conditions: for toxicity to the yeast cells: compared with 2-MP, 3-MP, 4-MP, tested up to 100 µM; for concentrations toxic to the yeast cells: 18 h, precluded data collection
[2] = target: T1, human aryl hydrocarbon receptor (AhR); conditions: cited from earlier work

T1 sequence (P35869 11-848): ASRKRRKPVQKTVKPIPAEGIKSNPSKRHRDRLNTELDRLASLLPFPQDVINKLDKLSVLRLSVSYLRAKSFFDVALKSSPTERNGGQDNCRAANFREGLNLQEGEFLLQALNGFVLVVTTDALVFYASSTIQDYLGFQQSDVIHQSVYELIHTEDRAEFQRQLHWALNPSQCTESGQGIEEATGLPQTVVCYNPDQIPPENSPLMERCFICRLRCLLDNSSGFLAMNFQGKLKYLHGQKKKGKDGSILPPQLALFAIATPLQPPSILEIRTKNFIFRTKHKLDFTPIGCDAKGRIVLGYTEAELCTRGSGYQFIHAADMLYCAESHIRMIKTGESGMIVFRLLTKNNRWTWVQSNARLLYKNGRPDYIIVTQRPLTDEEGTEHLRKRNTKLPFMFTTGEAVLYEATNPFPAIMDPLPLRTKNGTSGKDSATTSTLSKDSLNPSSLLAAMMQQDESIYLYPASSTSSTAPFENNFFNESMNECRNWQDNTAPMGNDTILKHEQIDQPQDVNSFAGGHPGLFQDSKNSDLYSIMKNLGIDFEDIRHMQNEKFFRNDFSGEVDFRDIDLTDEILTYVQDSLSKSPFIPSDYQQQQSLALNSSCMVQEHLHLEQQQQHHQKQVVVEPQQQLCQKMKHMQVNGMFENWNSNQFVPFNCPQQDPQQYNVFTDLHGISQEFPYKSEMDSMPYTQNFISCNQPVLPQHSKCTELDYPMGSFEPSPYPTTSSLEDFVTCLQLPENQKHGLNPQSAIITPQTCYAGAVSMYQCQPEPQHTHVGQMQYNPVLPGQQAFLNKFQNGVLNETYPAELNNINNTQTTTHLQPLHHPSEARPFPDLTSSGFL
T1 sequence (P27540 whole entry partner): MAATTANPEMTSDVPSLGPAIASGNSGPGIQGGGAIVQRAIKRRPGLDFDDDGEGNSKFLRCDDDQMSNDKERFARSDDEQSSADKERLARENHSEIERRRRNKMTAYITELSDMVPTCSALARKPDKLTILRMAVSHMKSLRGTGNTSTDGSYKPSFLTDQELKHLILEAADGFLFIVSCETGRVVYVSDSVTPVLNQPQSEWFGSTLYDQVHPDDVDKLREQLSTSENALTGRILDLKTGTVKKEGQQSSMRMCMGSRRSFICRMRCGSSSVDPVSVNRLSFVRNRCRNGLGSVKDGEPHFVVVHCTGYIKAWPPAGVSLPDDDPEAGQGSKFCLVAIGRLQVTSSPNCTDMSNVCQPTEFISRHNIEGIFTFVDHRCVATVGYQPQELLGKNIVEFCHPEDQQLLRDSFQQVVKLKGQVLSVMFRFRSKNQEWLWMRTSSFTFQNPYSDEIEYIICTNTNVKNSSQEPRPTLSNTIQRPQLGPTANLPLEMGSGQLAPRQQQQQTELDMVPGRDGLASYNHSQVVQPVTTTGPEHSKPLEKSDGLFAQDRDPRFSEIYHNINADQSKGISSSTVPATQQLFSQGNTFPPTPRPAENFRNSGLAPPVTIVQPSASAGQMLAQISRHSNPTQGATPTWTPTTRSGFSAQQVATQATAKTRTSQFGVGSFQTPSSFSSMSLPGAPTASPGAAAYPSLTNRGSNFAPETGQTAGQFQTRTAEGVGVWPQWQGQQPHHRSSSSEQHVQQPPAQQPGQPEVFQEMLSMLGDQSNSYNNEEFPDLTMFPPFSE

concentration at which the bioassay response showed signs of saturation [1]	Structure (SMILES)	AhR activation in a rat liver system (AhR)	concentrations toxic to the yeast cells (YCM3 yeast cells)	also measured
30 µM	Cc1cccc2c1ccc1ccccc12 [1-MP, 1-methylphenanthrene]	stronger than 9-MP		
	Cc1ccc2ccc3ccccc3c2c1 [3-MP, 3-methylphenanthrene]	stronger than 9-MP	above 50 µM	
	Cc1ccc2ccc3ccc(C)cc3c2c1 [3,6-DMP, 3,6-dimethylphenanthrene]			signal in the bioassay relative to that produced by phenanthrene and the monomethylated derivatives [1]: approximately 50%
	Cc1ccc2c(ccc3ccccc32)c1 [2-MP, 2-methylphenanthrene]	stronger than 9-MP	above 50 µM	
	Cc1cccc2ccc3ccccc3c12 [4-MP, 4-methylphenanthrene]		above 50 µM	
	O=c1cc(-c2ccccc2)oc2ccc3ccccc3c12 [β-NF, β-naphthoflavone]			AhR agonism ([2]; positive control): strong agonist
	c1ccc2c(c1)cc1ccc3cccc4ccc2c1c34 [benzo[a]pyrene]			activity in this yeast bioassay [2]: very potent activator
100 µM	c1ccc2c(c1)ccc1ccccc12 [Phenanthrene, phenanthrene, reference compound]			toxicity to the yeast cells (YCM3 yeast cells): less toxic to the yeast cells

Structure (SMILES)	concentration at which the bioassay response showed signs of saturation [1]	AhR activation in a rat liver system (AhR)	concentrations toxic to the yeast cells (YCM3 yeast cells)	also measured
Cc1cc2ccccc2c2ccccc12 [9-MP, 9-methylphenanthrene]	100 µM			toxicity to the yeast cells (YCM3 yeast cells): less toxic to the yeast cells
